Test: Toxicity liver stage against HepG2, at 10uM
Assay type: cell-based
Design: test concentration 10 uM, cell line HepG2-A16-CD81EGFP
Settings: human, HepG2-A16-CD81EGFP cells; read-out: INHIBITION
How it was run: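 Uninfected HepG2-A16-CD81EGFP cells, 3 × 10^3 per well, 1536-well, plated on prespotted compound at 10 μM final, parasite-free screening media added to match infected plates; puromycin 10 μM positive, DMSO 0.5% negative; run in parallel with 48 h PbLuc assay at 37 °C, 5% CO2; viability by CellTiter-Glo luminescence, normalized to controls.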

Compared with Cn1cc(CN2CCOC[C@H]2c2nc(C(C)(C)C)co2)c2ccccc21, Cc1cc(C)nc(C2CCN(C(=O)CCn3ncc4ccccc43)C2)n1 (stereo unspecified) is lower in cytotoxicity at 10 µM: 1.21% for the first, -17.3% for the second.

First: O=C(N[C@@H]1CNCCC[C@H]1O)c1ccc(OCc2ccccc2)cc1
Second: CCOC(=O)N1CCC(NC(=O)c2cccc(C3CCCNC3)c2)CC1 (stereo unspecified)
The cytotoxicity at 10 µM of the first is lower: -3.39% for the first, 1.34% for the second.

Going from COc1ccc(CNc2c(C)cnc3c2c(=O)n(C)c(=O)n3C)cc1 to COc1cccc(S(=O)(=O)Cc2cc(C)on2)c1, the cytotoxicity at 10 µM rises from 2.9% to 4.03%.

First: CCOCc1cncc2c1CCN(C(=O)c1cccc(C#N)c1)C2
Second: O=C(NCc1cncc2c1CCN(Cc1cccs1)C2)C1CC1
The cytotoxicity at 10 µM of the first is higher: 3.55% for the first, 2.13% for the second.

First: COCCN1C(=O)CO[C@@H]2CN(S(=O)(=O)c3ccccc3)C[C@H]21
Second: CCS(=O)(=O)N1C[C@@H](O)[C@H](N2CCc3ccccc3C2)C1
The cytotoxicity at 10 µM of the first is higher: 0.975% for the first, -3.63% for the second.

Going from C[C@H]1C[C@@H]2CCN(C(=O)c3ccncc3)C[C@H]2O1 to CCN(c1ccc(C(=O)N2CCCC(C)C2)cc1)S(=O)(=O)CC (stereo unspecified), the cytotoxicity at 10 µM falls from -1.02% to -8.6%.

Going from Cn1cc(CN2CC[C@H]3OCC[C@@H](C(=O)NC4CCCC4)[C@@H]3C2)cn1 to Cc1nc(CN2CCO[C@@H]3CN(C(=O)CC4CC4)C[C@@H]3C2)cs1, the cytotoxicity at 10 µM rises from 0.835% to 5.04%.

First: COc1ccccc1OCC(=O)n1nc(C)c(C)c1C
Second: COc1ccccc1OC1CN(C(=O)Cc2c(C)nc(C)[nH]c2=O)C1
The cytotoxicity at 10 µM of the first is lower: -5.01% for the first, -2.9% for the second.

First: Cc1cs/c(=N\C(=O)Cn2nc(N3CCSCC3)ccc2=O)[nH]1
Second: O=C(c1cccn1Cc1cccs1)N1CCSCC1
The cytotoxicity at 10 µM of the first is lower: 2.33% for the first, 4.14% for the second.

First: Cc1nc(N2CCOCC2)nc2c1CN(C(=O)Cc1ccccn1)CC2
Second: N#Cc1cccnc1N1CCCN(CC(=O)N2CCNC(=O)C2)CC1
The cytotoxicity at 10 µM of the first is lower: -7.61% for the first, 4.07% for the second.

Going from CCn1cc(CN(C)S(=O)(=O)c2ccc(C)c(C)c2)cn1 to Cc1ccc(S(=O)(=O)N(C)Cc2nccs2)cc1N(C)C, the cytotoxicity at 10 µM falls from 9.65% to -9.78%.

Compared with COc1ccccc1Cc1cc(O)nc(NC(C)CN(C)C)n1 (stereo unspecified), COc1ccccc1Cc1cncc(N2CC(C(=O)O)C2)n1 is higher in cytotoxicity at 10 µM: 2.32% for the first, 2.71% for the second.

First: Cc1ccccc1OCCCNC(=O)C1(C)CC(=O)N2C=CC=CC2=N1 (stereo unspecified)
Second: Cc1ccccc1OCCCC(=O)NCc1ccnc(O)c1
The cytotoxicity at 10 µM of the first is lower: -4.96% for the first, 5.65% for the second.

First: Cc1nn(C)cc1C(=O)N1CCC(C(=O)c2nc3ccccc3s2)CC1
Second: NC(=O)C1CCN(C(=O)CCn2ccc3cc(Br)ccc32)CC1
The cytotoxicity at 10 µM of the first is higher: 8.12% for the first, -6.44% for the second.

First: CC(=O)N1CCCC(c2nc(N(C)C)ncc2-c2ccccc2)C1 (stereo unspecified)
Second: COc1ccccc1-c1nccnc1C1CCN(C(C)=O)CC1
The cytotoxicity at 10 µM of the first is higher: 14.7% for the first, -1.69% for the second.

First: Cc1ccccc1CC(=O)N[C@@H]1CCC[C@@H](N2CCNC(=O)C2)[C@@H]1O
Second: O=C(Cc1ccon1)NC1CCCN(c2ccccc2F)C1=O (stereo unspecified)
The cytotoxicity at 10 µM of the first is lower: -24.5% for the first, -2.03% for the second.

Going from Cc1ccnn1CCC(=O)N1C[C@@H](O)[C@H](Oc2cccc(F)c2)C1 to COCCOc1cccc(C(=O)N2CCCC(n3cccn3)C2)c1 (stereo unspecified), the cytotoxicity at 10 µM rises from -15.8% to -7.81%.

Going from CCC(=O)N1CCCC(c2ncc3c(n2)CCN(C)C3)C1 (stereo unspecified) to CC(C)n1c(C(=O)N2CCCC2)nc2c1CCN(C)C2, the cytotoxicity at 10 µM rises from -8.77% to 15.3%.

Compared with CN1CCCCC12Cc1ccccc1CN(C(=O)c1ccccc1)C2 (stereo unspecified), O=C(CNC(=O)C1CC1)Nc1c(F)cccc1Oc1ccccc1 is lower in cytotoxicity at 10 µM: 7.44% for the first, 0.99% for the second.

Compared with CC(C)C(NC(=O)N1CCS(=O)(=O)CC1)c1ccccc1Cl (stereo unspecified), CCC(=O)NC(C)c1ccccc1C (stereo unspecified) is lower in cytotoxicity at 10 µM: 13.3% for the first, 0.245% for the second.

Going from COCCC(C)NS(=O)(=O)c1ccc(C)c(N(C)C)c1 (stereo unspecified) to CCn1ncc2c1C(COC)CN(S(=O)(=O)N(C)C)C2 (stereo unspecified), the cytotoxicity at 10 µM rises from -0.2% to 12.5%.

First: CC1CS(=O)(=O)CCN1CCCc1ccc(C(F)(F)F)cc1 (stereo unspecified)
Second: Cc1ccc(CNC(=O)N2CCCC(NS(C)(=O)=O)C2)cc1 (stereo unspecified)
The cytotoxicity at 10 µM of the first is lower: 0.715% for the first, 2.73% for the second.

First: CCc1nnc(CSc2ccccn2)o1
Second: CCN(CC)S(=O)(=O)N(Cc1cccc(C)c1)Cc1ccccn1
The cytotoxicity at 10 µM of the first is higher: -2.98% for the first, -4.88% for the second.

Going from O=c1cc(CN(Cc2ccco2)C2CC2)nc2ccc(Br)cn12 to CN(Cc1cn2c(n1)CN(C1CCOC1)CC2)Cc1ccco1 (stereo unspecified), the cytotoxicity at 10 µM falls from 9.48% to -2.15%.

Compared with CN(CC(N)=O)C(=O)CCCn1ccc2cc(Cl)ccc21, CC(C)OCCCNC(=O)CS(=O)(=O)Cc1ccc(Cl)cc1 is lower in cytotoxicity at 10 µM: -2.13% for the first, -2.87% for the second.

Going from COc1ccnc(N2CCCN(Cc3ncc(C(C)C)o3)CC2)n1 to C=C(C)CN1CCN(Cc2cnc(-c3ccccc3C)nc2)CC1, the cytotoxicity at 10 µM falls from 1.74% to -33.6%.

Going from O=S(=O)(CC1CCCCO1)Nc1cnn(CC(F)F)c1 (stereo unspecified) to O=C(c1cnn[nH]1)N(Cc1ccncc1)CC1CCCO1 (stereo unspecified), the cytotoxicity at 10 µM rises from -3.09% to 2.86%.

Going from Cc1cc(CN(C)C(=O)NCc2ccnc(N(C)C)c2)no1 to Cc1cc(CN(C)C(=O)C2CCCN(C(N)=O)C2)no1 (stereo unspecified), the cytotoxicity at 10 µM rises from 5.85% to 11.6%.

First: N#Cc1nccnc1NC1CCN(c2c(F)cccc2F)C1 (stereo unspecified)
Second: Cc1cc(CN2CCC(c3nccn3C(C)C)CC2)ccc1F
The cytotoxicity at 10 µM of the first is lower: 5.2% for the first, 5.22% for the second.

Compared with COc1cc2c(cc1OC)S(=O)(=O)N(Cc1ccccc1)C2=O, COCCN1CC[C@H](OC)[C@@H]1Cc1ccccc1 is lower in cytotoxicity at 10 µM: 8.2% for the first, -0.675% for the second.

Going from CN(C)c1cccc(C2CCCN2S(N)(=O)=O)c1 (stereo unspecified) to O=C1CC(c2cccnc2)C2(CCN(S(=O)(=O)C3CC3)CC2)N1 (stereo unspecified), the cytotoxicity at 10 µM rises from -5.44% to -2.29%.

Compared with CC(CNC(=O)c1cnccn1)Oc1cccc(Br)c1 (stereo unspecified), O=C(Cc1n[nH]c(-c2cncc(Br)c2)n1)NCc1cccnc1 is higher in cytotoxicity at 10 µM: 1.25% for the first, 2.74% for the second.

First: Cc1cc(C)n(-c2ccc(C(=O)N3CCCC3c3cnn(C)c3)cc2)n1 (stereo unspecified)
Second: Cc1nn(C)c(Cl)c1C1CCCN1C(=O)c1csnn1 (stereo unspecified)
The cytotoxicity at 10 µM of the first is lower: -7.41% for the first, -0.121% for the second.

Compared with CN(CCC#N)C(=O)Cc1csc(-c2ncccn2)n1, Cc1ccsc1C(=O)NCc1cccnc1N(C)CCc1ccccn1 is lower in cytotoxicity at 10 µM: -0.343% for the first, -0.678% for the second.

First: Cc1nc(C2CCCN2C(=O)CCCOc2ccccc2C)no1 (stereo unspecified)
Second: COc1ncccc1CNC(=O)NC1CCCOc2ccccc21 (stereo unspecified)
The cytotoxicity at 10 µM of the first is higher: -2.21% for the first, -6.14% for the second.

Compared with O=C(CN1CCc2ccccc21)Nc1ccc(OC(F)F)cc1, O=C(NCCO)c1ccn(-c2ccc3ccccn23)n1 is lower in cytotoxicity at 10 µM: 16.8% for the first, -8.21% for the second.

First: COc1cccc(CNC(=O)c2nc3c(s2)CCN(C(C)=O)CC3)c1
Second: Cc1csc(CNC(=O)NC(C)c2ccc3c(c2)CCC(=O)N3)n1 (stereo unspecified)
The cytotoxicity at 10 µM of the first is lower: -77.4% for the first, 4.17% for the second.

Going from O=C(c1cnccn1)N1CCc2onc(Cn3cccn3)c2C1 to O=C(c1cnccn1)N1CCCC2(CCN(c3ncccn3)C2)C1 (stereo unspecified), the cytotoxicity at 10 µM rises from -0.25% to 5.61%.

Compared with O=C1CCC2(CCOC2)CN1Cc1nncn1CCc1ccccc1 (stereo unspecified), c1ccc(COCCN2CCc3[nH]cnc3C2c2ccoc2)cc1 (stereo unspecified) is higher in cytotoxicity at 10 µM: -0.506% for the first, 6.62% for the second.

Compared with CCCn1cnnc1CNC1CCCC1, CCCN1CCCn2nc(CNS(=O)(=O)c3ccc(C)cc3)cc2C1 is higher in cytotoxicity at 10 µM: -2.27% for the first, 1.6% for the second.

First: Cc1cc(C)nc(N2CCCC(Cn3cc(CN(C)C)nn3)C2)n1 (stereo unspecified)
Second: CC1CN(Cc2cnn(C)c2)CCN1c1ccc2nncn2n1 (stereo unspecified)
The cytotoxicity at 10 µM of the first is lower: -5.43% for the first, 2.69% for the second.

Compared with CCC(OC)C(=O)N1CCC2(CC1)c1nc[nH]c1CCN2S(C)(=O)=O (stereo unspecified), Cn1cccc1C(=O)N1CCC2(CCCN(CC3CC3)C2=O)C1 (stereo unspecified) is higher in cytotoxicity at 10 µM: -6.6% for the first, -0.445% for the second.

Going from COc1ncccc1C1CC(=O)Nc2cc(NS(C)(=O)=O)ccc21 (stereo unspecified) to CN(C)S(=O)(=O)N1CC[C@]2(C[C@@H](Oc3ncccc3F)CO2)C1, the cytotoxicity at 10 µM falls from -8.1% to -67%.

Compared with Cc1ccc(F)cc1CC(=O)N1CC[C@@]2(O)CCNC[C@H]2C1, O=C(c1ccc2c(c1)CCC2)N1C[C@@H](CN2CCOCC2)[C@@H](CO)C1 is higher in cytotoxicity at 10 µM: 2.38% for the first, 20.7% for the second.

First: O=C(O)CSc1nnc(-c2ccn[nH]2)n1-c1cccc(C(F)(F)F)c1
Second: O=C(O)CSc1nnc(-c2cn[nH]c2)n1-c1ccccc1Cl
The cytotoxicity at 10 µM of the first is higher: 0.34% for the first, -3.54% for the second.

Compared with Cc1[nH]ccc1C(=O)N[C@H]1CN(CCO)C[C@@H]1C1CC1, O=C(NCCO)c1sc2ncccc2c1C1CNCCO1 (stereo unspecified) is higher in cytotoxicity at 10 µM: 3.07% for the first, 11.2% for the second.

Going from CN(CC1CCOCC1)C(C(=O)O)c1cccc(F)c1F (stereo unspecified) to O=C(C1CCOCC1)N1CCO[C@H]2[C@H](Oc3cccnc3)CC[C@@H]21, the cytotoxicity at 10 µM falls from 6.89% to 2.03%.

Going from CCN1CCN(S(=O)(=O)c2ccc(Cc3cc(C)n[nH]c3=O)cc2)CC1 to CC(O)CN1CCN(C(=O)c2ccc(CN(C)C)cc2)CC1 (stereo unspecified), the cytotoxicity at 10 µM rises from -8.25% to -8.09%.

Compared with Cc1cc(C)c2nc(CN3CCOC(CCO)C3)cc(O)c2c1 (stereo unspecified), Cc1n[nH]c(=O)c2c(NC(=O)CN3CCOCC3)oc(C)c12 is higher in cytotoxicity at 10 µM: -9.26% for the first, -7.95% for the second.

Compared with Cc1nc(C(C)(C)C)sc1C(=O)NCCNc1ncccn1, O=C(NCCOc1ccccc1)Nc1cc(C(F)(F)F)c[nH]c1=O is lower in cytotoxicity at 10 µM: -4.83% for the first, -11.9% for the second.

Compared with CCn1cc(NC(=O)C2CCN(CC(=O)NC(C)(C)CC)CC2)cn1, O=C(CC1CC1)NCc1cn2c(n1)CN(CC1CC1)CC2 is higher in cytotoxicity at 10 µM: -1.01% for the first, 4.17% for the second.

First: O=C(c1ccon1)N1CCCC(n2cncn2)C1 (stereo unspecified)
Second: c1ccc(-n2ccc(CN3CCCC3Cn3cncn3)n2)cc1 (stereo unspecified)
The cytotoxicity at 10 µM of the first is lower: -8.51% for the first, 0.665% for the second.

Compared with CC(CNc1cncc(-n2cccn2)n1)N(C)c1ccccc1 (stereo unspecified), CC(Cn1cccn1)NCc1csc(-c2ccccc2F)n1 (stereo unspecified) is lower in cytotoxicity at 10 µM: -4.48% for the first, -7.71% for the second.

Compared with Cc1ccc(CN(CCCN(C)C)Cc2cnc(C)n2C)o1, Cc1nnc(N2CCCC3(CN(Cc4ccncc4)CCO3)C2)o1 (stereo unspecified) is lower in cytotoxicity at 10 µM: 9.96% for the first, -13.5% for the second.

Compared with CC(=O)N1CCC12CCN(Cc1ccco1)CC2, Cc1nnc([C@]23COC[C@H]2CN(Cc2nccs2)C3)o1 is lower in cytotoxicity at 10 µM: 1.17% for the first, 0.872% for the second.

Work on O=C(NCC1CCCCC1)N1C[C@@H]2C[C@@H]1CN2 yielded a cytotoxicity at 10 µM of -7.78%.

Source: ChEMBL document CHEMBL4513216, “Probing the Open Global Health Chemical Diversity Library for Multistage-Active Starting Points for Next-Generation Antimalarials” (ACS Infect Dis, 2020)
